Sampled rows, rich in hits. Any-hit rate of the full collection: about 2.2%.
Apaf1 inhib: blocks human Apaf-1 apoptosome activity; O14727; reconstituted apoptosome caspase-3 activity, DEVD-Rh110 fluorescence; inhibition, % at 20 µM; 330,000 compounds, 0.71% hits; AID 489030; active = inhibition of at least 40% at 20 µM;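 note: plate controls were DMSO wells for no effect and DEVD-CHO caspase inhibitor wells for full effect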
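System: reconstituted apoptosome with Apaf-1, cytochrome c, caspase-9, procaspase-3, dATP; Signal: Rh110 fluorescence intensity; Schedule: 30 min compound preincubation, 50 min activation, room temperature; Reagent: cytochrome c trigger plus (Z-DEVD)2-Rh110 caspase-3 substrate.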
GSTO1 inh: blocks human GSTO1 in RBBP9 counter-screen | recombinant GSTO1, activity-based probe fluorescence polarization | inhibition, % at 5.96 µM | P78417 | 300,000 compounds, 1.1% hits | AID 1974;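 active = inhibition above the campaign mean inhibition plus 3 SD, cut at about 35% in these data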;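 note: 0% = GSTO1-1 with DMSO and 100% = wells lacking GSTO1-1 enzyme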
Target sequence (P78417 whole entry, looked up): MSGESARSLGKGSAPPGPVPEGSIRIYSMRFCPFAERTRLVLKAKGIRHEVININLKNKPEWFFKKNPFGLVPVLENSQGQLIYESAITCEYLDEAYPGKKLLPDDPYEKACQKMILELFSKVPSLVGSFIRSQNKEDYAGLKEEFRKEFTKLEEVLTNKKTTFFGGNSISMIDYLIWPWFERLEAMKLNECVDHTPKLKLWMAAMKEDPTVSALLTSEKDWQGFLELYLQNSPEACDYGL
UBC13 polyUb: human UBC13 polyubiquitination inhibition; UBC13 polyubiquitin chain formation, TR-FRET; AID 485273; inhibition, % at 20 µM; 330,000 compounds, 0.47% hits; P61088; in the data active = inhibition above about 45%, passing the limit was not always enough; inconclusive = no clear call, values can overlap the other calls
Target sequence (P61088 whole entry, looked up): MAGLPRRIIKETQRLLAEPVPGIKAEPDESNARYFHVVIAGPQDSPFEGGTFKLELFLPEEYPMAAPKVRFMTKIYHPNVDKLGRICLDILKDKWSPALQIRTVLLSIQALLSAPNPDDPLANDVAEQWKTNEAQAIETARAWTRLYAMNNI
PAD4 inh: inhibitors of human PAD4; inhibition, % at 6.36 µM; 330,000 compounds, 0.41% hits; AID 485272; Q9UM07; recombinant PAD4, RCA probe fluorescence polarization;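 active = percent inhibition above a cutoff equal to the mean of all tested compounds plus 3 SD, cut at about 15% in these data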;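 note: 0% = PAD4 with RCA probe and DMSO and 100% = probe without PAD4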
UBC9 SUMO inh: SUMOylation inhibition; HTRF SUMOylation assay, SAE1/SAE2 + UBC9, in vitro; 290,000 compounds, 0.36% hits; P63279; inhibition, % at 35 µM; in the data active = inhibition above about 50%, passing the limit was not always enough; inconclusive = no clear call, values can overlap the other calls
Target sequence (P63279 whole entry, looked up): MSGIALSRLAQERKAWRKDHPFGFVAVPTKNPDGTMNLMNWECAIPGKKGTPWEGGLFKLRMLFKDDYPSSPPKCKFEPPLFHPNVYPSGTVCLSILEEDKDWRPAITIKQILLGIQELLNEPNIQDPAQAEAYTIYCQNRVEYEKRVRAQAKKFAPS
Rin1 Abl inh: blocks binding of human Rin1 to Abl. P00519+Q13671. TR-FRET Rin1/Abl binding, biochemical. inhibition, % at 7.35 µM. 360,000 compounds, 0.4% hits; in the data active = inhibition above about 5%, passing the limit was not always enough
GSTO1 inh conf: GSTO1 (human) inhibition, confirmation | shares compounds with GSTO1 inh | AID 2176 | 2,400 compounds, 54% hits | inhibition, % at 5.96 µM | recombinant GSTO1, probe fluorescence polarization;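 active = inhibition above the primary screen's cutoff, its mean inhibition plus 3 SD, cut at about 35% in these data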;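 note: loss of polarization as inhibitors block binding of rhodamine sulfonate ester activity probe; 0% = GSTO1 with DMSO and 100% = wells lacking GSTO1 enzyme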
PAD4 confirm: PAD4 (human) inhibition, confirmed; shares compounds with PAD4 inh; recombinant PAD4, RCA probe fluorescence polarization; inhibition, % at 6.36 µM; 1,200 compounds, 28% hits;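 active = mean inhibition across replicates above the hit cutoff set by the earlier primary screen, cut at about 15% in these data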;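 note: inhibitors block active-site labeling by the probe so polarization falls; 0% = PAD4 with probe and DMSO and 100% = probe without PAD4 enzyme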
Apaf-1 inh conf2: confirmation of Apaf-1 inhibitors | shares compounds with Apaf1 inhib | reconstituted apoptosome, caspase-3 DEVD-Rh110 fluorescence | inhibition, % at 20 µM | 1,800 compounds, 25% hits | AID 504614;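 active = mean inhibition of at least 40% at 20 µM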;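 note: plate controls were DMSO wells for no effect and DEVD-CHO caspase inhibitor control wells for full effect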
Rh110 quench: counter-screen for Apaf-1 inhibitors: fluorescence interference; activation (fluorescence interference), % at 20 µM; shares compounds with Apaf1 inhib; AID 504615; 1,800 tested, under 10 active; Rh110 fluorescence interference, quenched caspase reaction;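 active = signal rise of 40% or more at 20 µM, treated as a fluorescence artifact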
Apaf1 inh interf: counter-screen for Apaf-1 inhibitors: fluorescence interference, dose response. shares compounds with Apaf1 inhib. fluorescence interference counterscreen, Apaf-1 assay format. IC50, µM. 460 tested, under 10 active. AID 588538; call rule not given here
Active calls of the source: *; u = inconclusive; x = not tested or not shown.

SMILES	Apaf1 inhib	GSTO1 inh	UBC13 polyUb	PAD4 inh	UBC9 SUMO inh	Rin1 Abl inh	GSTO1 inh conf	Apaf-1 inh conf2	Rh110 quench	Apaf1 inh interf	others
C/C(=N\NC(=O)C(=O)Nc1cc(Cl)ccc1Cl)c1ccncc1	4.6	-0.4	5.0	-1.9	6.0	3.1	x	x	x	x
COc1cc(OC)c(NC2=CC(=O)C(=O)c3ccccc32)cc1Cl	91.6*	79.4*	-327.9	11.2	23.3	-4.5	76.8*	92.1*	8.9	>100
N#Cc1c(N2CCCC2)nc(N)c2c(N)nc(N3CCCC3)cc12	98.1*	93.1*	-41.1	47.7*	100.1*	-9.6	90.8*	99.0*	8.9	>100	PAD4 confirm=43.1*
COc1cc(NC(=O)c2onc(C)c2Cl)cc(OC)c1OC	2.0	2.6	1.2	1.5	5.8	-0.2	x	x	x	x
CCCCn1c(N)c(N(CC)C(=O)c2ccccc2F)c(=O)[nH]c1=O	-0.1	5.4	4.6	-1.6	4.8	0.0	x	x	x	x
CCCCn1c(NC(=O)c2ccc(Br)o2)c(S(=O)(=O)c2ccccc2)c2nc3ccccc3nc21	71.1*	57.9*	-47.3	-12.0	x	1.5	66.6*	30.7	-1.8	x
Oc1ccc(NCc2ccccc2OCc2ccccc2F)cc1	92.1*	73.7*	1.1	2.9	68.3	-1.3	9.5	30.0	10.2	x
CC1(C)Cc2ccccc2C2=NNC(=O)C2=N1	62.1*	55.5*	-53.3	3.6	41.2	-5.6	81.8*	63.9*	2.9	>100
COc1ccc(Nc2ccc3c(c2)=NC2(CCCCC2)[N+]=3[O-])cc1	79.7*	53.6*	-270.6	8.3	46.4	-20.8	31.3	70.0*	12.0	>100
O=S(=O)(Nc1ccncc1)c1cc(Cl)c(Cl)cc1Cl	6.3	5.7	-8.0	1.7	17.7	-0.7	x	x	x	x
COc1ccc([C@H]2C[C@H](n3cc(COC(=O)c4ccccc4)nn3)[C@@H](O)CN2Cc2cccs2)cc1	x	x	x	x	x	-0.9	x	x	x	x
O=C(NCCN1CCOCC1)c1ccccc1OCc1ccccc1	-2.5	x	3.0	-4.7	x	2.2	x	x	x	x
O=C(Cn1nc(-c2ccccc2F)ccc1=O)Nc1ccc(S(=O)(=O)N2CCCCCC2)cc1	8.2	-12.5	-4.4	-7.8	-1.0	-2.7	x	x	x	x
O=C1C=C(N2CCCCC2)c2ccccc2C1=O	97.6*	90.6*	-191.5	64.8*	x	-1.5	88.3*	99.6*	3.1	>100	PAD4 confirm=61.4*
CC1CCCCN1S(=O)(=O)c1cccc2nonc12 (centres undefined)	-2.1	x	3.4	x	3.1	-4.2	x	x	x	x
CN(C)c1ccc(NC(=O)CSc2nnc(-c3ccco3)c(-c3ccco3)n2)cc1	20.9	18.9	-31.0	-5.2	69.7	0.8	x	x	x	x
O=C1C(Cl)=C(NCCN2CCCCC2)C(=O)c2ccccc21	67.8*	70.8*	-319.0	-3.3	22.9	-14.0	52.2*	79.3*	20.8	>100
CC(=O)c1cccc(-c2ccc3c(=O)[nH]c(Nc4ccccc4)cc3c2)c1	96.2*	48.9*	-110.5	-6.8	x	-2.9	11.6	87.8*	8.5	x
Cc1ccccc1-c1cc2c(nn1)-c1ccccc1C2=O	97.1*	75.0*	-31.4	58.3*	88.4*	-3.2	69.7*	60.7*	-6.5	>100	PAD4 confirm=-7.6
COc1ccc(C2=Nn3c(nnc3-c3ccccc3OC)SC2)cc1OC1CCOC1 (centres undefined)	23.1	x	31.3	3.9	x	-5.0	x	x	x	x
CC(=O)NC(c1ccc(C)cc1)c1cc([N+](=O)[O-])c2cccnc2c1O (centres undefined)	14.5	-13.0	-37.5	-8.3	10.4	6.2	x	x	x	x
O=C(Oc1ccc[nH]c1=O)c1ccc(F)cc1	x	x	x	x	x	0.3	x	x	x	x
c1coc(-c2nnc(-c3ccco3)nn2)c1	84.3*	67.8*	11.9	-6.8	x	2.4	37.8*	58.4*	5.5	>100
CCN1C(C)=CC(=O)[C@@H](O)[C@H]1c1ccccc1Br	x	x	x	x	x	-1.0	x	x	x	x
NC(=O)C1CCN(C(=O)NC(=O)c2ccccc2)CC1	-7.9	-0.3	7.8	-3.0	-17.7	4.6	x	x	x	x
SMILES	Apaf1 inhib	GSTO1 inh	UBC13 polyUb	PAD4 inh	UBC9 SUMO inh	Rin1 Abl inh	GSTO1 inh conf	Apaf-1 inh conf2	Rh110 quench	Apaf1 inh interf	others
Cc1cc(C)c(S(=O)(=O)/N=C2\C=C(Nc3ccc(C(=O)O)cc3)C(=O)c3ccccc32)c(C)c1	88.7*	85.0*	-133.9	52.5*	47.3	2.8	88.6*	91.6*	18.0	>100	PAD4 confirm=40.0*
COc1ccc(/C=C/C(=O)c2ccc(OC)cc2OC)c(OC)c1	-5.9	-18.5	-0.3	-2.0	6.5	-1.6	x	x	x	x
CCOC(=O)c1c(C)n(-c2ccc(C)cc2)c2c(C(C(C)=O)C(=O)O)c(Br)c(O)c(O)c12 (centres undefined)	49.6*	64.3*	-18.9	-0.9	-14.7	1.3	8.1	62.3*	4.8	>100
Cc1ccc(-n2ncc(-c3n[nH]c(=S)o3)c2N)cc1C	x	x	x	x	x	1.3	x	x	x	x
CC(=O)N(/N=C1\Sc2ccccc2C1=O)c1ccccc1C	89.8*	40.8*	-40.0	-18.4	40.3	-1.7	70.8*	84.8*	11.3	>100
O=C(Nc1ccccc1)c1cc(C2CCCCN2S(=O)(=O)c2ccc(F)cc2F)on1 (centres undefined)	x	x	x	x	x	-1.3	x	x	x	x
CCOC(=O)c1c(C)oc2c1C(=O)c1ccccc1C2=O	68.5*	65.7*	-77.7	5.5	78.8	3.1	64.1*	67.8*	1.6	>100
O=C1C(=O)c2ccc(-c3ccccc3)cc2-c2ccccc21	98.1*	87.4*	-49.5	-2.9	96.6*	-1.8	90.6*	99.7*	7.6	>100
CCOC(=O)c1c(C)c(C)n2c1NC(=O)C2	x	x	x	x	x	-2.9	x	x	x	x
Cc1ccc(S(=O)(=O)N2CCCCC2)cc1C(=O)N(C)CCOc1ccccc1	29.7	4.5	4.7	-2.3	-0.8	-0.8	x	x	x	x
C(=Nc1cccc2c(N=Cc3ccco3)cccc12)c1ccco1	92.5*	39.6*	-86.9	62.4*	u	-3.2	2.7	28.4	-0.3	x	PAD4 confirm=9.0
CCNC1=C(Cl)C(=O)c2ccccc2C1=O	51.3*	69.5*	-389.3	-4.8	10.1	-15.9	8.0	36.1	4.8	x
CCOC(=O)N1CCN(C(=O)c2cc3c(s2)-c2ccccc2OC3)CC1	10.2	2.5	20.5	1.2	20.6	-6.4	x	x	x	x
